Test results as given in ChEMBL document CHEMBL3861952, “Donepezil-like multifunctional agents: Design, synthesis, molecular modeling and biological evaluation” (Eur J Med Chem, 2016).

Columns and labels:
Acetylcholinesterase [1] = target: T1, Acetylcholinesterase (Homo sapiens, UniProt P22303); experiment: Inhibition of human recombinant AChE expressed in HEK293 cells using acetylthiocholine iodide as substrate preincubated for 30 mins followed by substrate addition measured after 30 mins by Ellman's method
T1 sequence (P22303 whole entry): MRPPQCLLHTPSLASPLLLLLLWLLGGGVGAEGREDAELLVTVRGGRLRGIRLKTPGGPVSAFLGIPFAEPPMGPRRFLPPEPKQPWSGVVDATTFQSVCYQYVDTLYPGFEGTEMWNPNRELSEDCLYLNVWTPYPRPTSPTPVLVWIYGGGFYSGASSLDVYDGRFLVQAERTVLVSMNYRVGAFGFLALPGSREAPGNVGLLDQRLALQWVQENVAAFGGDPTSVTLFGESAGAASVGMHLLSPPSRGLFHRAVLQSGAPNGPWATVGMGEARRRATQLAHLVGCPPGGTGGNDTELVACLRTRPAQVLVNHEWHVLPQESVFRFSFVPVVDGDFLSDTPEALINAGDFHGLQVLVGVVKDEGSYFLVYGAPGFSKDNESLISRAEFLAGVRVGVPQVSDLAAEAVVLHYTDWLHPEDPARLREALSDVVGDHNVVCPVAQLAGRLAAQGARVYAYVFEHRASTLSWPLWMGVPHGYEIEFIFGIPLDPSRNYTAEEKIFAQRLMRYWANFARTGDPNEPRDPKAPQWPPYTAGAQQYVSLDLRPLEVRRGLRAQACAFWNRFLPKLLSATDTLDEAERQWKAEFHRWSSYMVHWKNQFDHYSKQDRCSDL

Cholinesterase [2] = target: T2, Cholinesterase (Homo sapiens, UniProt P06276); experiment: Inhibition of human recombinant BuChE expressed in HEK293 cells using S-butyrylthiocholine iodide as substrate preincubated for 30 mins followed by substrate addition measured after 30 mins by Ellman's method
T2 sequence (P06276 whole entry): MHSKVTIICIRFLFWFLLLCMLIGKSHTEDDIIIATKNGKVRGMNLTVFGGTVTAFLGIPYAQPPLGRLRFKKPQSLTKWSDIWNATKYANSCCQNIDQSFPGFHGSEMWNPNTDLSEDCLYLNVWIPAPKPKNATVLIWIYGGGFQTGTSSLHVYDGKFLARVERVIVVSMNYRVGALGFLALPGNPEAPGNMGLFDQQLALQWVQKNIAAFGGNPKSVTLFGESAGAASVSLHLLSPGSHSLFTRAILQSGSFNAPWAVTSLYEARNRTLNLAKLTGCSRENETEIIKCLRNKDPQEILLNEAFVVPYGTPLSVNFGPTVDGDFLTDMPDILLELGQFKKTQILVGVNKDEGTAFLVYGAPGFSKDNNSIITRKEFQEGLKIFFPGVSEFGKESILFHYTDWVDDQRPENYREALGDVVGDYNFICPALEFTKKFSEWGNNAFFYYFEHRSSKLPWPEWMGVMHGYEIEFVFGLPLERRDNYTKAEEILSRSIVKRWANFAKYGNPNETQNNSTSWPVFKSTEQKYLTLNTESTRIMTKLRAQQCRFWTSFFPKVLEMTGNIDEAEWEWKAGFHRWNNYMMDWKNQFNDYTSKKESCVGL
How it was run: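 Ellman assay in 0.1 M phosphate buffer pH 8.0 with 0.05 U/mL BuChE and 0.35 mM DTNB. Serial inhibitor dilutions pre-incubated 30 min at 37 °C, then 0.5 mM S-butyrylthiocholine iodide (final) added. Reaction followed at least 30 min at 405 nm. IC50 from dose-response curves; mean ± S.E.M., at least three experiments in triplicate.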

[3] = target: T3, Amine oxidase [flavin-containing] A (Homo sapiens, UniProt P21397); experiment: Inhibition of human recombinant MAOA using p-tyramine as substrate preincubated for 30 mins followed by substrate addition measured for 1 hr by horse-radish peroxidase/amplex red-based fluorometric method
T3 sequence (P21397 whole entry): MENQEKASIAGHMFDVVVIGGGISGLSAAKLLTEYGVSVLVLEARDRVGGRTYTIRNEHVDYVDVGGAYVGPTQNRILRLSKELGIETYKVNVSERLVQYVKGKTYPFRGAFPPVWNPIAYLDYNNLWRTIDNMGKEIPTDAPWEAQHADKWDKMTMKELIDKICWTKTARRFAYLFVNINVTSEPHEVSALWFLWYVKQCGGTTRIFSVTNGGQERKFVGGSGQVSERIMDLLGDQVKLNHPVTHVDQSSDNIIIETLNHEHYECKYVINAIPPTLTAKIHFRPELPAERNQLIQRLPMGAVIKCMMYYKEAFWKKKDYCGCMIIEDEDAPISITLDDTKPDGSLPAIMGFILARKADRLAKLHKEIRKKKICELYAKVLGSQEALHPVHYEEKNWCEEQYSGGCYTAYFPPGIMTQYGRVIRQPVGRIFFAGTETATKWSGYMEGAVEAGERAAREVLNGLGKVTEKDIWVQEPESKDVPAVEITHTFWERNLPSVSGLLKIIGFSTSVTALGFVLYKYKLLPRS

[4] = target: T4, Amine oxidase [flavin-containing] B (Homo sapiens, UniProt P27338); experiment: Inhibition of human recombinant MAOB using p-tyramine as substrate preincubated for 30 mins followed by substrate addition measured for 1 hr by horse-radish peroxidase/amplex red-based fluorometric method
T4 sequence (P27338 whole entry): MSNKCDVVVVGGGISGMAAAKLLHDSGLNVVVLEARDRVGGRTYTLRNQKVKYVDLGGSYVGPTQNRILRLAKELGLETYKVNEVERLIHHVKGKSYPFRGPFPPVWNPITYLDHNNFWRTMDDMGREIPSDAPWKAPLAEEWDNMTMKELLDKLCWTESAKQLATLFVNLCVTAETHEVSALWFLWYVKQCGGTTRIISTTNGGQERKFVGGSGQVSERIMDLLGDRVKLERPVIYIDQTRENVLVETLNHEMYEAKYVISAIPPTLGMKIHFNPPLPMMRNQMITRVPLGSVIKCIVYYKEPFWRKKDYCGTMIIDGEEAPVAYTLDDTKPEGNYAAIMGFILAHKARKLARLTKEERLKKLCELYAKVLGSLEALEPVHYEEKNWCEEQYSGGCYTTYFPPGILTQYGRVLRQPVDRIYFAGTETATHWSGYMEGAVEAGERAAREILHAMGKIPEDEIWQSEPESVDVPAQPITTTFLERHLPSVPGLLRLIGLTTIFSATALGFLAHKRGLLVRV

[5] = target: T3, Amine oxidase [flavin-containing] A; experiment: Inhibition of human recombinant MAOA using p-tyramine as substrate measured for 1 hr by horse-radish peroxidase/amplex red-based fluorometric method
How it was run: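 Human recombinant MAO-A (360 mU/mL) pre-incubated 30 min at 37 °C with serial inhibitor dilutions. Reaction started with 1 mM p-tyramine, 40 U/mL HRP and 25 μM Amplex UltraRed (final) in 0.25 mM sodium phosphate pH 7.4. Resorufin fluorescence (ex 530/em 590) read continuously ≥1 h. Water controls, no-substrate blanks. IC50 from dose-response curves; mean ± S.E.M., ≥3 experiments in triplicate.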

[6] = target: T3, Amine oxidase [flavin-containing] A; experiment: Inhibition of human recombinant MAOA using p-tyramine as substrate preincubated for 120 mins followed by substrate addition measured for 1 hr by horse-radish peroxidase/amplex red-based fluorometric method
How it was run: (§1)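 Time-dependent series: hrMAO-A pre-incubated with increasing inhibitor concentrations for varied times (0–240 min) before addition of p-tyramine. Fluorometric HRP/Amplex UltraRed read-out as in the standard assay (1 mM p-tyramine, pH 7.4 phosphate, ex 530/em 590). IC50 derived from a dose-response curve at each pre-incubation time.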

[7] = target: T3, Amine oxidase [flavin-containing] A; experiment: Inhibition of human recombinant MAOA using p-tyramine as substrate preincubated for 60 mins followed by substrate addition measured for 1 hr by horse-radish peroxidase/amplex red-based fluorometric method; how it was run: as §1
Cholinesterase [8] = target: T2, Cholinesterase; experiment: Mixed-type inhibition of human recombinant BuChE expressed in HEK293 cells using S-butyrylthiocholine iodide as substrate preincubated for 30 mins followed by substrate addition measured after 30 mins by Lineweaver-Burk plot analysis
[9] = Metal chelating activity of the compound assessed as compound-Cu2+ complex formation at 10 uM after 5 mins by UV-Vis spectrophotometric method; assay type: physicochemical
How it was run: (§2)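 Run in distilled water at room temperature: UV-Vis spectra (220–300 nm, 1 cm quartz) of 10 μM compound with CuSO4 or ZnSO4 at 1–5 μM. Complexation followed at 262 nm. Stoichiometry by Job's method: 21 mixtures, total concentration 10 μM, proportions varied 0–100%.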

[10] = target: T3, Amine oxidase [flavin-containing] A; experiment: Inhibition of human recombinant MAOA using p-tyramine as substrate preincubated for 240 mins followed by substrate addition measured for 1 hr by horse-radish peroxidase/amplex red-based fluorometric method; how it was run: as §1
[11] = target: T3, Amine oxidase [flavin-containing] A; experiment: Inhibition of human recombinant MAOA using p-tyramine as substrate preincubated for 180 mins followed by substrate addition measured for 1 hr by horse-radish peroxidase/amplex red-based fluorometric method; how it was run: as §1
[12] = Metal chelating activity of the compound assessed as compound-Zn2+ complex formation at 10 uM after 15 hrs by UV-Vis spectrophotometric method; assay type: physicochemical; how it was run: as §2
Acetylcholinesterase [13] = target: T1, Acetylcholinesterase; experiment: Mixed-type inhibition of human recombinant AChE expressed in HEK293 cells using acetylthiocholine iodide as substrate preincubated for 30 mins followed by substrate addition measured after 30 mins by Lineweaver-Burk plot analysis
[14] = target: T3, Amine oxidase [flavin-containing] A; experiment: Inhibition of human recombinant MAOA using p-tyramine as substrate preincubated for 15 mins followed by substrate addition measured for 1 hr by horse-radish peroxidase/amplex red-based fluorometric method; how it was run: as §1

SMILES | IC50 (Acetylcholinesterase [1]) [µM] | IC50 (Cholinesterase [2]) [µM] | IC50 [3] [µM] | IC50 [4] [µM] | further results
C#CCN(C)[C@H](C)Cc1ccccc1 [SELEGILINE] | > 500 | > 500 |  |  | 
C#CCN(Cc1ccc(O)c2ncccc12)C(C#N)CCC1CCN(Cc2ccccc2)CC1 (centres undefined) | 0.35 | 2.1 | 6.7 | 11.8 | 
C#CCN(CCCC1CCN(Cc2ccccc2)CC1)Cc1ccc2cccc(O)c2n1 | 1.5 | 0.023 | 37 | > 100 | 
C#CCN(Cc1ccc2cccc(O)c2n1)CC1CCN(Cc2ccccc2)CC1 | 9.7 | 0.064 | 46.5 | > 100 | 
C#CCN(Cc1ccc2cccc(O)c2n1)C(C#N)CC1CCN(Cc2ccccc2)CC1 (centres undefined) | 3.3 | 0.002 | 12.2 | > 100 | 
C#CCN(C)CCCOc1ccc(Cl)cc1Cl [CLORGILINE] | > 500 | > 500 |  |  | 
C#CCN(Cc1ccc2cccc(O)c2n1)C(C#N)CCC1CCN(Cc2ccccc2)CC1 (centres undefined) | 0.029 | 0.039 | 6.2 to 10.1 | > 100 | IC50 [5]: 187 µM; Ki (Acetylcholinesterase [1]): 0.015 µM; IC50 [6]: 1.9 µM; Ki (Cholinesterase [2]): 0.052 µM; IC50 [7]: 3.8 µM; Ki (Cholinesterase [8]): 0.0525 µM; Activity [9]: Active; IC50 [10]: 1.1 µM; IC50 [11]: 1.6 µM; Activity [12]: Active; Ki (Acetylcholinesterase [13]): 0.0149 µM; IC50 [14]: 20.8 µM
C#CCN(CCC1CCN(Cc2ccccc2)CC1)Cc1ccc2cccc(O)c2n1 | 4.1 | 0.079 | 35.6 | > 100 | 
C#CCN(Cc1ccc2cccc(O)c2n1)C(C#N)C1CCN(Cc2ccccc2)CC1 (centres undefined) | 64.2 | 0.03 | 10.2 | > 100 | 
